In ChEMBL document CHEMBL2384936, “Synthesis and evaluation of antimicrobial activity of hydrazones derived from 3-oxido-1H-imidazole-4-carbohydrazides” (Eur J Med Chem, 2013):
Active and inactive are the calls of the source.

Experiments:
Candida albicans = experiment: Antifungal activity against Candida albicans ATCC 10231 assessed as growth inhibition at 1 to 600 ug/mL after 18 hrs by broth microdilution method; format: functional, organism-based
Escherichia coli = experiment: Antibacterial activity against Escherichia coli NCTC 8192 assessed as growth inhibition at 1 to 600 ug/mL after 18 hrs by broth microdilution method; format: functional, organism-based
Enterococcus faecalis = experiment: Antibacterial activity against Enterococcus faecalis ATCC 29212 assessed as growth inhibition at 1 to 600 ug/mL after 18 hrs by broth microdilution method; format: functional, organism-based
Staphylococcus aureus [1] = experiment: Antibacterial activity against Staphylococcus aureus ATCC 29213 assessed as growth inhibition at 1 to 600 ug/mL after 18 hrs by broth microdilution method; format: functional, organism-based
How it was run: (§1)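 Frozen stocks (-80 °C, tryptic soy broth with 15% glycerol); S. aureus subcultured on blood agar and identified by catalase, coagulase and clumping factor. Inoculum at 0.5 McFarland. DMSO-dissolved compounds 1–600 µg/mL in Mueller–Hinton broth, 37 °C 18 h, OD600 read with and without compound. MIC = lowest concentration preventing growth; triplicates, per CLSI.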

Proteus mirabilis = experiment: Antibacterial activity against Proteus mirabilis ATCC 29906 assessed as growth inhibition at 1 to 600 ug/mL after 18 hrs by broth microdilution method; format: functional
[2] = test system: Staphylococcus epidermidis; experiment: Antibacterial activity against Staphylococcus epidermidis ATCC 12228 assessed as growth inhibition at 1 to 600 ug/mL after 18 hrs by broth microdilution method; format: functional, organism-based
Staphylococcus aureus [3] = experiment: Antibacterial activity against Staphylococcus aureus ATCC 6538 assessed as growth inhibition at 1 to 600 ug/mL after 18 hrs by broth microdilution method; format: functional, organism-based; how it was run: as §1
Pseudomonas aeruginosa = experiment: Antibacterial activity against Pseudomonas aeruginosa NCTC 6249 assessed as growth inhibition at 1 to 600 ug/mL after 18 hrs by broth microdilution method; format: functional, organism-based
Proteus vulgaris = experiment: Antibacterial activity against Proteus vulgaris ATCC 49990 assessed as growth inhibition at 1 to 600 ug/mL after 18 hrs by broth microdilution method; format: functional, organism-based

Measured: Activity

C/C(=N\NC(=O)c1c(C)n(Cc2ccccc2)c[n+]1[O-])c1ccccc1
inactive: all assays above

COc1ccc(/C=N/NC(=O)c2c(C)n(Cc3ccccc3)c[n+]2[O-])cc1
inactive: all assays above

Cc1c(C(=O)N/N=C/c2ccc(N(C)C)cc2)[n+]([O-])cn1Cc1ccccc1
inactive: all assays above

Cc1c(C(=O)N/N=C/c2ccc([N+](=O)[O-])cc2)[n+]([O-])cn1Cc1ccccc1
inactive: all assays above

Cc1c(C(=O)N/N=C/c2ccccc2)[n+]([O-])cn1Cc1ccccc1
inactive: all assays above
